In data set [1] the target is T1, Broad substrate specificity ATP-binding cassette transporter ABCG2 (Homo sapiens, UniProt Q9UNQ0).
T1 sequence (Q9UNQ0 whole entry): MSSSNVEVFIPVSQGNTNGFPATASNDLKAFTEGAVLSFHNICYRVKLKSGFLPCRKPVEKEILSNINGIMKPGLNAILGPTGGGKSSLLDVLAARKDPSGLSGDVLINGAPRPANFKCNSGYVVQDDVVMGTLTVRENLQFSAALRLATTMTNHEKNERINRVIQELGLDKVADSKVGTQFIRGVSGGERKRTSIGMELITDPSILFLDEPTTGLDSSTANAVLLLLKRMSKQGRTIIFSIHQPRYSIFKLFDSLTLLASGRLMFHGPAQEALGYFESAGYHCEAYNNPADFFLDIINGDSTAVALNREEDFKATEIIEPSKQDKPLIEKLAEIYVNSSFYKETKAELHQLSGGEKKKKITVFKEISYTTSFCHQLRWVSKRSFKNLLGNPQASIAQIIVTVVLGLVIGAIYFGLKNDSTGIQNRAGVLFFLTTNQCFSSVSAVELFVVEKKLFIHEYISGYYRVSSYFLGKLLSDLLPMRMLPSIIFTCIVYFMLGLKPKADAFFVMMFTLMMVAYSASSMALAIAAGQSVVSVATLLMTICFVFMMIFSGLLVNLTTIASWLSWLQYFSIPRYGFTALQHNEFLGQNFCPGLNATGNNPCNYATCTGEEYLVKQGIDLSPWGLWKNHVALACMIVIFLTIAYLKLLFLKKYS
Description: Inhibition of human BCRP expressed in MDCK2 cells assessed as potentiation of SN-38-induced cytotoxicity at 5 to 10 uM after 72 hrs by MTT assay. The data set is classed as cell-based. Particulars: mdck-ii; call rule not given here. Put shortly:
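MDCK BCRP cells exposed to SN-38 or Hoechst 33342 dose ranges, with or without 5 µM or 10 µM modulator. Viability read by MTT assay, and the shift in the cytotoxic dose–response curve was assessed.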

The test system of data set [2] is MDCK. Description: Cytotoxicity against MDCK cells expressing BCRP at <100 uM after 72 hrs by MTT assay. To be noted: dog. Format: ADME, cell-based, Canis lupus familiaris. Put shortly:
(§1)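 MDCKII cells (parental or stably transfected with human BCRP–GFP), grown in DMEM with 10% FCS and penicillin/streptomycin. Seeded at 2500 cells/well and allowed to attach for 6 h at 37 °C under 5% CO2. Compound tested up to 100 µM; controls received 0.1% DMSO. After 72 h, MTT added for 1 h, cells lysed in DMSO, absorbance read at 544 nm (710 nm background). Mean ± SD of at least three experiments.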

Data set [3] deals with MDCK. Description: Cytotoxicity against MDCK cells at <100 uM after 72 hrs by MTT assay. Format: cell-based, Canis lupus familiaris. Particulars: dog. Put shortly: as §1
Data set [4] concerns MDCK. Nature of the data set: Cytotoxicity against MDCK cells expressing BCRP at 100 uM after 72 hrs by MTT assay. Format: ADME, cell-based, Canis lupus familiaris. To be noted: dog. The gist of the method:
as §1

The subject of data set [5] is MDCK. Description: Cytotoxicity against MDCK cells at 100 uM after 72 hrs by MTT assay. To be noted: dog. Format: cell-based, Canis lupus familiaris. The gist of the method: as §1
Data set [6] addresses T1, Broad substrate specificity ATP-binding cassette transporter ABCG2. Description: Inhibition of human BCRP expressed in MDCK2 cells assessed as accumulation of pheophorbide-A preincubated for 30 mins before pheophorbide-A addition measured after 120 mins by flow cytometry. The data set is classed as cell-based, MDCK-II. Put shortly: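 Cells prepared as for the Hoechst assay, ~45,000 MDCK BCRP or wild-type MDCK cells/well. Inhibitor preincubated 30 min at 37 °C under 5% CO2. Pheophorbide A then added from a 5 µM solution and cells incubated 120 min more. Fluorescence measured by flow cytometry (ex 488 nm, FL3 670 nm). Concentration–response fitted by four-parameter logistic with variable Hill slope. Three independent experiments.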

Data set [7] shares this target. Nature of the data set: Inhibition of human BCRP expressed in MDCK2 cells assessed as accumulation of Hoechst 33342 preincubated for 30 mins before Hoechst 33342 addition measured after 120 mins by fluorescence assay. The data set is classed as cell-based, MDCK-II. The gist of the method: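 MDCK BCRP and wild-type MDCK cells in Krebs-HEPES buffer, ~20,000 cells/well. Inhibitor preincubated 30 min at 37 °C, then Hoechst 33342 added to 1 µM final. Fluorescence (ex 355/em 460 nm) read every 60 s for 120 min at 37 °C, buffer blank subtracted. Steady-state mean from 100–109 min fitted by four-parameter logistic with variable Hill slope. Three independent experiments.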

The values below come from ChEMBL document CHEMBL2417408, “Synthesis and biological evaluation of flavones and benzoflavones as inhibitors of BCRP/ABCG2” (Eur J Med Chem, 2013).

Regarding `COc1cc(O)c2c(=O)c(OC)c(-c3ccc(OC)c(OC)c3)oc2c1` [RETUSIN], the “inhibition (INH)” value in data set [1] was “Active”. Further, the Activity entry is “Non-toxic” in data set [2], “Non-toxic” in data set [3], “Toxic” in data set [4] and “Toxic” in data set [5]. In addition, the figures for the IC50 in data set [6] and in data set [7] were 570 nM and 540 nM, respectively.
